Experimental data: ChEMBL document CHEMBL1148450, “Novel amino acid derived natural products from the ascidian Atriolum robustum: identification and pharmacological characterization of a unique adenosine derivative” (J Med Chem, 2004)

Columns and labels:
Adenosine receptor A2a [1] = molecular target: T1, Adenosine receptor A2a (Rattus norvegicus, UniProt P30543); assay: Displacement of [3H]-MSX-2 from Adenosine A2A receptor of rat striatal membranes; format: cell membranes, Membrane
Procedure, shortened: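 Rat striatal membranes (protein ca. 70 µg/mL) were incubated with 1 nM [3H]MSX-2 in 50 mM Tris-HCl, pH 7.4, for 30 min at 23 °C. […] Filtration was on PEI-presoaked GF/B filters with scintillation counting. Seven to nine concentrations (DMSO stock) spanned 3 log units; three experiments, each in duplicate.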

Adenosine receptor A1 [2] = molecular target: T2, Adenosine receptor A1 (Rattus norvegicus, UniProt P25099); assay: Displacement of [3H]CCPA from Adenosine A1 receptor of rat cortical membranes; format: cell membranes, Membrane
T2 sequence (P25099 whole entry): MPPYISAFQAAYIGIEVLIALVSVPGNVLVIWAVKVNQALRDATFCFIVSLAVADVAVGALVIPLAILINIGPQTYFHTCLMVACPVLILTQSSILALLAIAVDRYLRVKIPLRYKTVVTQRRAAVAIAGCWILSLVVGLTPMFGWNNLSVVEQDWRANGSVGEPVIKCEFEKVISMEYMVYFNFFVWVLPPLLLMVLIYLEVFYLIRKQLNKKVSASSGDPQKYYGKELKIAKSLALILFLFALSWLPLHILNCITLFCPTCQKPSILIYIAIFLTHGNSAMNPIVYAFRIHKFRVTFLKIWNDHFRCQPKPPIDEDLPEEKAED
Procedure, shortened: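 A1 binding used rat cortical membranes (ca. 70 µg/mL protein) with 0.5 nM [3H]CCPA in 50 mM Tris-HCl, pH 7.4, for 90 min at 23 °C. 10 µM 2-chloroadenosine defined nonspecific binding. Separation was by GF/B filtration and scintillation counting. Inhibition curves had seven to nine concentrations across 3 orders of magnitude; three separate experiments, each in duplicate.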

Adenosine receptor A1 [3] = molecular target: T2, Adenosine receptor A1; assay: Displacement of [3H]DPCPX from rat Adenosine A1 receptor of cortical membranes; format: cell membranes, Membrane
Procedure, shortened: (§1)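 Cortical A1 assay as for [3H]CCPA (50 mM Tris-HCl pH 7.4, 23 °C, 90 min, ~70 µg/mL protein) but with [3H]DPCPX as radioligand and 10 µM unlabeled DPCPX for nonspecific binding. Curves were run without and with 100 µM GTP and fitted by nonlinear regression to apparent IC50s. GTP shift = IC50(+GTP)/IC50(−GTP). Two experiments, each in duplicate.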

Adenosine receptor A3 [4] = molecular target: T3, Adenosine receptor A3 (Homo sapiens, UniProt P0DMS8); assay: Displacement of [3H]PSB-11 from human adenosine A3 receptor expressed in CHO cells; format: cell-based
T3 sequence (P0DMS8 whole entry): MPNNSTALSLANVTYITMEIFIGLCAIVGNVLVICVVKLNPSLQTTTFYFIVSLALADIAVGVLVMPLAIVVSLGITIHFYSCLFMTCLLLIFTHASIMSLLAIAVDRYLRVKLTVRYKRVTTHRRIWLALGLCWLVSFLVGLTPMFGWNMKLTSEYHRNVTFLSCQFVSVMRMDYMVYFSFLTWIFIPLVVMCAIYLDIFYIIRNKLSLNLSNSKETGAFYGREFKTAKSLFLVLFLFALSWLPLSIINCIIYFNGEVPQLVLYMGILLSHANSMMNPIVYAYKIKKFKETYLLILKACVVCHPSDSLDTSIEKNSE
Procedure, shortened: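 Membranes came from CHO cells stably expressing human A3AR. They were incubated with 0.5 nM [3H]PSB-11 in 50 mM Tris-HCl, pH 7.4, for 45 min, and 100 µM R-PIA defined nonspecific binding. Bound radioactivity was collected on GF/B filters and scintillation-counted. Seven to nine test concentrations were used; run twice, each in duplicate.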

Adenosine receptor A3 [5] = molecular target: T3, Adenosine receptor A3; assay: Inhibition of forskolin-stimulated cAMP accumulation in chinese hamster ovary cell membranes expressing human adenosine A3 receptor; format: functional, cell-based
[6] = molecular target: T4, Adenosine receptor A3 (Homo sapiens) (UniProt P0DMS8); assay: Percent efficacy for inhibition of human adenosine A3 receptor activity relative to NECA; format: functional
T4 sequence (whole entry): T3 sequence (P0DMS8 whole entry)

Adenosine receptor A2b [7] = molecular target: T5, Adenosine receptor A2b (Homo sapiens, UniProt P29275); assay: Displacement of [3H]PSB-298 from human adenosine A2B receptor expressed in HEK293 cells at 10 uM; format: cell-based
T5 sequence (P29275 whole entry): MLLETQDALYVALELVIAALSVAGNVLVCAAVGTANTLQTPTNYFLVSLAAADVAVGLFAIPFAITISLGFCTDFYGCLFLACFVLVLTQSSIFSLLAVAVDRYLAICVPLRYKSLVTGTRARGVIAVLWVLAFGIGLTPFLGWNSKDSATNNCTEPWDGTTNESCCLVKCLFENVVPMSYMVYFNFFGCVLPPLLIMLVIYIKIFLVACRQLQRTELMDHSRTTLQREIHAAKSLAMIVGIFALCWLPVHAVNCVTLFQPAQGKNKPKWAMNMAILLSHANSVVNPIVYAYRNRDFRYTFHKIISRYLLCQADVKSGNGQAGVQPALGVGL

Adenosine receptor A1 [8] = molecular target: T2, Adenosine receptor A1; assay: Displacement of [3H]DPCPX from adenosine A1 receptor of rat cortical membranes without GTP; format: cell membranes, Membrane; procedure, shortened: as §1
Adenosine receptor A1 [9] = molecular target: T2, Adenosine receptor A1; assay: Displacement of [3H]DPCPX from adenosine A1 receptor of rat cortical membranes with GTP; format: cell membranes, Membrane; procedure, shortened: as §1
[10] = molecular target: T6, Adenosine receptor A1 (Rattus norvegicus) (UniProt P25099); assay: Binding affinity against adenosine A1 receptor in the presence of GTP relative to the absence of GTP
T6 sequence (whole entry): T2 sequence (P25099 whole entry)

Adenosine receptor A2a [11] = molecular target: T1, Adenosine receptor A2a; assay: Displacement of [3H]NECA from Adenosine A2A receptor of rat striatal membranes; format: cell membranes, Membrane
Adenosine receptor A1 [12] = molecular target: T2, Adenosine receptor A1; assay: Displacement of [3H]CCPA from adenosine A1 receptor of rat cortical membranes; format: cell membranes, Membrane
Procedure, shortened: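 Rat brain cortical membranes at about 70 µg/mL protein, with 0.5 nM [3H]CCPA in 50 mM Tris-HCl pH 7.4, 23 °C for 90 min. Nonspecific binding was set with 10 µM 2-chloroadenosine. Bound ligand was collected by GF/B filtration and counted by scintillation. The test compound came from DMSO at 7–9 concentrations spanning 3 orders of magnitude. Three experiments were run, each in duplicate.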

Adenosine receptor A1 [13] = molecular target: T2, Adenosine receptor A1; assay: Displacement of [3H]DPCPX from adenosine A1 receptor of rat cortical membranes; format: cell membranes, Membrane
Procedure, shortened: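 Run as the rat cortical membrane A1 assay (50 mM Tris-HCl pH 7.4, 23 °C, 90 min) but with [3H]DPCPX as radioligand. Nonspecific binding was set with 10 µM unlabeled DPCPX. Binding was measured without and with 100 µM GTP, and IC50 came from nonlinear regression. GTP shift is the IC50 with GTP divided by the IC50 without GTP. Two experiments were run, each in duplicate.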

Adenosine receptor A1 [14] = molecular target: T2, Adenosine receptor A1; assay: Displacement of [3H]R-PIA from adenosine A1 receptor of rat cortical membranes; format: cell membranes, Membrane
Adenosine receptor A2b [15] = molecular target: T5, Adenosine receptor A2b; assay: Binding affinity towards human adenosine A2B receptor in VA13 fibroblasts as […] at 10 uM; Less than 10% inhibition; format: functional
Adenosine receptor A2b [16] = molecular target: T5, Adenosine receptor A2b; assay: Displacement of [3H]PSB-298 from human adenosine A2B receptor expressed in HEK293 cells at 10 uM; Less than 10% inhibition; format: cell-based

T1 sequence (P30543 whole entry): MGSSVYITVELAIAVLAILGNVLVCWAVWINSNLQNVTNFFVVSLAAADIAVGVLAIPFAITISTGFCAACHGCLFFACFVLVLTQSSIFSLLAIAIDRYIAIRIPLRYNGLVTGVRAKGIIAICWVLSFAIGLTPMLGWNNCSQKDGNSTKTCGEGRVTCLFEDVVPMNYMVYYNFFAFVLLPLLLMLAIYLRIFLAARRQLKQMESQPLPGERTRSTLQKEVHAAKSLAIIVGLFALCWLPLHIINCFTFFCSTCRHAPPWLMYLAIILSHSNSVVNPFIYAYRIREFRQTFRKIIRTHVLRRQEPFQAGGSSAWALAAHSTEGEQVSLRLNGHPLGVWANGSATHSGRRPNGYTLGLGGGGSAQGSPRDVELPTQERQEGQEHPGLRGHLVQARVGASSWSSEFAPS

Row | Compound | Ki (Adenosine receptor A2a [1]) [µM] | Ki (Adenosine receptor A1 [2]) [µM] | Ki (Adenosine receptor A1 [3]) [µM] | Ki (Adenosine receptor A3 [4]) [µM] | IC50 (Adenosine receptor A3 [5]) [µM] | Efficacy [6] [%] | Ki (Adenosine receptor A2b [7]) [µM] | IC50 (Adenosine receptor A1 [8]) [µM] | IC50 (Adenosine receptor A1 [9]) [µM] | Ratio [10] | Ki (Adenosine receptor A2a [11]) [nM] | Ki (Adenosine receptor A1 [12]) [nM] | Ki (Adenosine receptor A1 [13]) [nM] | Ki (Adenosine receptor A1 [14]) [nM] | Ki (Adenosine receptor A2b [15]) [µM] | Ki (Adenosine receptor A2b [16]) [µM]
1 | CO/C(=C\c1ccc(O)cc1)C(=O)O[C@@H]1[C@H](OC(=O)/C=C/c2c[nH]cn2)[C@@H](CSC)O[C@H]1n1cnc2c(N)ncnc21 | 17.1 | 3.26 | 9.45 | 6.94 | 6.7 | 56 | > 10 | 23 | 143 | 6.2 | – | – | – | – | – | –
2 | Cn1cnc2c(N)ncnc21 | – | – | – | – | – | – | – | 12.5 | 14.7 | 1.2 | – | – | – | – | – | –
3 | CC(=O)O[C@]1(C(C)=O)CC[C@H]2[C@@H]3C=C(Cl)C4=CC(=O)[C@@H]5C[C@@H]5[C@]4(C)[C@H]3CC[C@@]21C [CYPROTERONE ACETATE] | – | – | – | – | – | – | – | 0.005 | 0.125 | 22.8 | – | – | – | – | – | –
4 | CSC[C@H]1O[C@@H](n2cnc3c(N)ncnc32)[C@H](O)[C@@H]1O [METHYLTHIOADENOSINE] | 1.13 | – | – | 0.68 | 71 | 46 | – | 0.68 | 15.1 | 22.2 | 1180 | 150 | 210 | 240 | 8.2 | 13.9
